Measurements as given in ChEMBL document CHEMBL1759915, “Synthesis and anticancer effects of some novel pyrazolo[3,4-d]pyrimidine derivatives by generating reactive oxygen species in human breast adenocarcinoma cells” (Eur J Med Chem, 2011).
≈ marks a conversion by molar mass, not a printed value.

Key:
[1] = system: MCF7; assay: Effect on hydrogen peroxide level in human MCF7 cells assessed per mg protein at 2 ug/ml by Wolf's method after 24 hrs (reference value: 12.50 +/- 1.54 nmol/mg of protein); type: functional
[2] = system: MCF7; assay: Effect on hydrogen peroxide level in human MCF7 cells assessed per mg protein at 5 ug/ml by Wolf's method after 24 hrs (reference value: 12.50 +/- 1.54 nmol/mg of protein); type: functional
[3] = system: MCF7; assay: Effect on hydrogen peroxide level in human MCF7 cells assessed per mg protein at 10 ug/ml by Wolf's method after 24 hrs (reference value: 12.50 +/- 1.54 nmol/mg of protein); type: functional
[4] = system: MCF7; assay: Effect on hydrogen peroxide level in human MCF7 cells assessed per mg protein at 20 ug/ml by Wolf's method after 24 hrs (reference value: 12.50 +/- 1.54 nmol/mg of protein); type: functional
[5] = system: MCF7; assay: Decrease in CAT level in human MCF7 cells; type: functional, cell-based
[6] = system: MCF7; assay: Decrease in glutathione peroxidase level in human MCF7 cells; type: functional, cell-based
[7] = system: MCF7; assay: Decrease in glutathione level in human MCF7 cells; type: functional, cell-based
[8] = system: MCF7; assay: Increase in hydrogen peroxide level in human MCF7 cells; type: functional, cell-based
[9] = system: MCF7; assay: Increase in SOD level in human MCF7 cells; type: functional, cell-based
[10] = system: MCF7; assay: Effect on DNA level in human MCF7 cells assessed per 10 '6 cells at 2 ug/ml after 24 hrs (reference value: 6.80 +/- 0.70 ug/10^6 cells); type: functional
Procedure, shortened: (§1)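 After 24 h exposure of MCF-7 cells to compound at 2, 5, 10 or 20 µg/ml at 37 °C, nucleic acids were precipitated from cell homogenates. DNA was extracted and assayed by the Zhou et al. method, and RNA by a kit-derived procedure. Results given per 10⁶ cells as means ± S.E. of four experiments versus untreated control.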

[11] = system: MCF7; assay: Effect on DNA level in human MCF7 cells assessed per 10 '6 cells at 5 ug/ml after 24 hrs (reference value: 6.80 +/- 0.70 ug/10^6 cells); type: functional; procedure, shortened: as §1
[12] = system: MCF7; assay: Effect on DNA level in human MCF7 cells assessed per 10 '6 cells at 10 ug/ml after 24 hrs (reference value: 6.80 +/- 0.70 ug/10^6 cells); type: functional; procedure, shortened: as §1
[13] = system: MCF7; assay: Effect on DNA level in human MCF7 cells assessed per 10 '6 cells at 20 ug/ml after 24 hrs (reference value: 6.80 +/- 0.70 ug/10^6 cells); type: functional; procedure, shortened: as §1
[14] = system: MCF7; assay: Effect on RNA level in human MCF7 cells assessed per 10 '6 cells at 2 ug/ml after 24 hrs (reference value: 11.50 +/- 0.70 ug/10^6 cells); type: functional; procedure, shortened: as §1
[15] = system: MCF7; assay: Effect on RNA level in human MCF7 cells assessed per 10 '6 cells at 5 ug/ml after 24 hrs (reference value: 11.50 +/- 0.70 ug/10^6 cells); type: functional; procedure, shortened: as §1
[16] = system: MCF7; assay: Effect on RNA level in human MCF7 cells assessed per 10 '6 cells at 10 ug/ml after 24 hrs (reference value: 11.50 +/- 0.70 ug/10^6 cells); type: functional; procedure, shortened: as §1
[17] = system: MCF7; assay: Effect on RNA level in human MCF7 cells assessed per 10 '6 cells at 20 ug/ml after 24 hrs (reference value: 11.50 +/- 0.70 ug/10^6 cells); type: functional; procedure, shortened: as §1
[18] = system: MCF7; assay: Decrease in DNA level in human MCF7 cells assessed per 10 '6 cells after 24 hrs relative to control; type: functional, cell-based; procedure, shortened: as §1
[19] = system: MCF7; assay: Decrease in RNA level in human MCF7 cells assessed per 10 '6 cells after 24 hrs relative to control; type: functional, cell-based; procedure, shortened: as §1
[20] = system: MCF7; assay: Antiproliferative activity against human MCF7 cells after 24 hrs by MTT assay; type: functional, cell-based; conditions: for IC50: MCF7, 24 h
Procedure, shortened: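 MCF-7 cells (DMEM, 10% heat-inactivated FCS, penicillin/streptomycin, 37 °C, 5% CO2) plated at 0.65 × 10⁵ cells/well and given 24 h to attach. Exposed to compound or cisplatin at 2, 5, 10 or 20 µg/ml for 24 h at 37 °C. MTT added for 4 h, formazan dissolved in DMSO, absorbance read at 570 nm. Viability taken relative to untreated cells and IC50 derived.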

[21] = system: MCF7; assay: Effect on SOD level in human MCF7 cells assessed per mg protein at 2 ug/ml after 24 hrs (reference value: 27.61+/- 3.72 U/mg of protein); type: functional
[22] = system: MCF7; assay: Effect on SOD level in human MCF7 cells assessed per mg protein at 5 ug/ml after 24 hrs (reference value: 27.61+/- 3.72 U/mg of protein); type: functional
[23] = system: MCF7; assay: Effect on SOD level in human MCF7 cells assessed per mg protein at 10 ug/ml after 24 hrs (reference value: 27.61+/- 3.72 U/mg of protein); type: functional
[24] = system: MCF7; assay: Effect on SOD level in human MCF7 cells assessed per mg protein at 20 ug/ml after 24 hrs (reference value: 27.61+/- 3.72 U/mg of protein); type: functional
[25] = system: MCF7; assay: Effect on CAT level in human MCF7 cells assessed per mg protein at 2 ug/ml after 24 hrs (reference value: 7.90+/- 0.67 U/mg of protein); type: functional
[26] = system: MCF7; assay: Effect on CAT level in human MCF7 cells assessed per mg protein at 5 ug/ml after 24 hrs (reference value: 7.90+/- 0.67 U/mg of protein); type: functional
[27] = system: MCF7; assay: Effect on CAT level in human MCF7 cells assessed per mg protein at 10 ug/ml after 24 hrs (reference value: 7.90+/- 0.67 U/mg of protein); type: functional
[28] = system: MCF7; assay: Effect on CAT level in human MCF7 cells assessed per mg protein at 20 ug/ml after 24 hrs (reference value: 7.90+/- 0.67 U/mg of protein); type: functional
[29] = system: MCF7; assay: Effect on glutathione peroxidase level in human MCF7 cells assessed per mg protein at 2 ug/ml after 24 hrs (reference value: 11.20 +/- 1.36 U/mg of protein); type: functional
[30] = system: MCF7; assay: Effect on glutathione peroxidase level in human MCF7 cells assessed per mg protein at 5 ug/ml after 24 hrs (reference value: 11.20 +/- 1.36 U/mg of protein); type: functional
[31] = system: MCF7; assay: Effect on glutathione peroxidase level in human MCF7 cells assessed per mg protein at 10 ug/ml after 24 hrs (reference value: 11.20 +/- 1.36 U/mg of protein); type: functional
[32] = system: MCF7; assay: Effect on glutathione peroxidase level in human MCF7 cells assessed per mg protein at 20 ug/ml after 24 hrs (reference value: 11.20 +/- 1.36 U/mg of protein); type: functional
[33] = system: MCF7; assay: Effect on glutathione level in human MCF7 cells assessed per mg protein at 2 ug/ml by Ellman method after 24 hrs (reference value: 39.82 +/- 4.20 nmol/mg of protein); type: functional
[34] = system: MCF7; assay: Effect on glutathione level in human MCF7 cells assessed per mg protein at 5 ug/ml by Ellman method after 24 hrs (reference value: 39.82 +/- 4.20 nmol/mg of protein); type: functional
[35] = system: MCF7; assay: Effect on glutathione level in human MCF7 cells assessed per mg protein at 10 ug/ml by Ellman method after 24 hrs (reference value: 39.82 +/- 4.20 nmol/mg of protein); type: functional
[36] = system: MCF7; assay: Effect on glutathione level in human MCF7 cells assessed per mg protein at 20 ug/ml by Ellman method after 24 hrs (reference value: 39.82 +/- 4.20 nmol/mg of protein); type: functional

| SMILES | Activity [1] | Activity [2] | Activity [3] | Activity [4] | Activity [5] | Activity [6] | Activity [7] | Activity [8] | Activity [9] | Activity [10] | Activity [11] | Activity [12] | Activity [13] | Activity [14] | Activity [15] | Activity [16] | Activity [17] | Activity [18] | Activity [19] | Activity [20] | also measured |
| --- | --- | --- | --- | --- | --- | --- | --- | --- | --- | --- | --- | --- | --- | --- | --- | --- | --- | --- | --- | --- | --- |
| Cc1nc(-n2ncc3c(Cl)ncnc32)c2c3c(sc2n1)CCc1ccccc1-3 | 28.23 nmol | 25.45 nmol | 37.85 nmol | 52.33 nmol | Dose-dependent effect | Dose-dependent effect | Dose-dependent effect | Dose-dependent effect | Dose-dependent effect | 4.85 µg/10^6 cells | 4.46 µg/10^6 cells | 4 µg/10^6 cells | 3.85 µg/10^6 cells | 8.75 µg/10^6 cells | 7.5 µg/10^6 cells | 6.7 µg/10^6 cells | 6.5 µg/10^6 cells | Dose-dependent effect | Dose-dependent effect | Dose-dependent effect | IC50 [20]: 7 µg/mL (≈ 17.3 µM); Activity [21]: 80.2 U/mg protein; Activity [22]: 90.6 U/mg protein; Activity [23]: 160 U/mg protein; Activity [24]: 201 U/mg protein; Activity [25]: 5.8 U/mg protein; Activity [26]: 4.9 U/mg protein; Activity [27]: 4.2 U/mg protein; Activity [28]: 3.65 U/mg protein; Activity [29]: 8 U/mg protein; Activity [30]: 7.6 U/mg protein; Activity [31]: 7 U/mg protein; Activity [32]: 6.7 U/mg protein; Activity [33]: 35.8 nmol; Activity [34]: 29.5 nmol; Activity [35]: 27.2 nmol; Activity [36]: 25 nmol |
| Cc1nc(-n2ncc3c(=S)[nH]cnc32)c2c3c(sc2n1)CCc1ccccc1-3 | 24.2 nmol | 21.6 nmol | 30.5 nmol | 46.37 nmol | Dose-dependent effect | Dose-dependent effect | Dose-dependent effect | Dose-dependent effect | Dose-dependent effect | 5.3 µg/10^6 cells | 5 µg/10^6 cells | 4.76 µg/10^6 cells | 4 µg/10^6 cells | 9.11 µg/10^6 cells | 7.9 µg/10^6 cells | 7 µg/10^6 cells | 6.8 µg/10^6 cells | Dose-dependent effect | Dose-dependent effect | Dose-dependent effect | IC50 [20]: 8 µg/mL (≈ 19.9 µM); Activity [21]: 77.9 U/mg protein; Activity [22]: 85.4 U/mg protein; Activity [23]: 121 U/mg protein; Activity [24]: 181 U/mg protein; Activity [25]: 6.33 U/mg protein; Activity [26]: 5.36 U/mg protein; Activity [27]: 4.9 U/mg protein; Activity [28]: 4 U/mg protein; Activity [29]: 8.3 U/mg protein; Activity [30]: 7.9 U/mg protein; Activity [31]: 7.7 U/mg protein; Activity [32]: 6.82 U/mg protein; Activity [33]: 39.9 nmol; Activity [34]: 33.12 nmol; Activity [35]: 29.11 nmol; Activity [36]: 27 nmol |
| CCSc1ncnc2c1cnn2-c1nc(C)nc2sc3c(c12)-c1ccccc1CC3 | 35 nmol | 55 nmol | 60.5 nmol | 80 nmol | Dose-dependent effect | Dose-dependent effect | Dose-dependent effect | Dose-dependent effect | Dose-dependent effect | 3.8 µg/10^6 cells | 3.1 µg/10^6 cells | 2.76 µg/10^6 cells | 1.82 µg/10^6 cells | 5.5 µg/10^6 cells | 4.32 µg/10^6 cells | 4 µg/10^6 cells | 3.61 µg/10^6 cells | Dose-dependent effect | Dose-dependent effect | Dose-dependent effect | IC50 [20]: 3 µg/mL (≈ 6.97 µM); Activity [21]: 125 U/mg protein; Activity [22]: 150 U/mg protein; Activity [23]: 360 U/mg protein; Activity [24]: 385 U/mg protein; Activity [25]: 3.6 U/mg protein; Activity [26]: 2.9 U/mg protein; Activity [27]: 1.76 U/mg protein; Activity [28]: 1.55 U/mg protein; Activity [29]: 5.6 U/mg protein; Activity [30]: 4.25 U/mg protein; Activity [31]: 3 U/mg protein; Activity [32]: 2.2 U/mg protein; Activity [33]: 20.11 nmol; Activity [34]: 19.16 nmol; Activity [35]: 17 nmol; Activity [36]: 14.8 nmol |
